Source: PubChem
Compounds with a hit are over-represented: about 3.7% of the library has one in this group of screens.
Kir21 inh: blocks the mouse Kir2.1 inward-rectifier potassium channel | P35561 | HEK293-Kir2.1, FluxOR thallium flux fluorescence; active compounds read low | B-score at 10 µM | 0.85% of 310,000 active;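 active means fluorescence ratio B-score at or below minus 3 SD of library scores, with starting-brightness B-score within 2 SD, cut at about -4.2 in these data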;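 further: channel flux triggered by added potassium and thallium sulfate stimulus; B-score of peak minus minimum fluorescence over baseline after thallium stimulus; more negative B-score means stronger Kir2.1 block with less thallium influx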
KCNQ1 inh: blocks the human KCNQ1 potassium channel; B-score at 10 µM; CHO-K1 KCNQ1, FluxOR thallium flux fluorescence; active compounds read high; 1.3% of 310,000 active;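 active means compounds whose thallium flux B-score, printed positive for inhibition, exceeds three library SD while starting fluorescence stays within three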;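 further: channel opened by potassium depolarization with thallium stimulus after 20 min compound exposure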
Target sequence (P51787 whole entry, looked up): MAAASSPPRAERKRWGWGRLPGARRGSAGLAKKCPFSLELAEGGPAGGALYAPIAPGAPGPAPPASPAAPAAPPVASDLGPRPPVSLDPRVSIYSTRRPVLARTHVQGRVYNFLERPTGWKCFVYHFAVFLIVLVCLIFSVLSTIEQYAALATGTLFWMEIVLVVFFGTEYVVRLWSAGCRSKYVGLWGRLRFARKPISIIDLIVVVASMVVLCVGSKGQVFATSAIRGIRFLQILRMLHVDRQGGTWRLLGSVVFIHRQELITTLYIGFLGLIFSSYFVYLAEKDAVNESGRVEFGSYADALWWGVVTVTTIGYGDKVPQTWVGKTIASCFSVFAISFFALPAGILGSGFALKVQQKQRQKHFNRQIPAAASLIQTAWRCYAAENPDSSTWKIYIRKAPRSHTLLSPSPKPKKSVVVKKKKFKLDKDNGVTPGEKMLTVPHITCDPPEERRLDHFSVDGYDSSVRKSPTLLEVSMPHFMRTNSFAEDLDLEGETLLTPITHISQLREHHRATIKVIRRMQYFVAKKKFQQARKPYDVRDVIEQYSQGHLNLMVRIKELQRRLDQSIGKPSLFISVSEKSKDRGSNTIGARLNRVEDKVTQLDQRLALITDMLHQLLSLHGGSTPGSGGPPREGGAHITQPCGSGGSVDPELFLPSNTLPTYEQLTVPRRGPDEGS
KCNK3 inh: human KCNK3 channel inhibition, primary screen; O14649; CHO-KCNK3 thallium flux, FluxOR fluorescence; active compounds read low; B-score at 10 µM; 0.84% of 340,000 active; AID 602410;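 active means B-score under library mean minus 4 SD, starting fluorescence ratio at most library mean plus 5 SD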;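 further: more negative B-score means stronger inhibition of thallium flux through KCNK3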
KCNK9 block: inhibitors of human KCNK9 two-pore domain potassium channel. Q9NPC2. HEK293 KCNK9, FluxOR thallium flux fluorescence; active compounds read low. B-score at 10 µM. 1.2% of 310,000 active. AID 488922;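 active means ratio B-score over 3 SD below the library mean, with starting fluorescence within 5 SD of its mean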;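 further: negative B-score means less thallium flux so channel inhibition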
hERG rescue: compounds protecting human hERG from proarrhythmic drug block; Q12809; CHO-hERG, FluxOR thallium flux, dofetilide IC70 present; activation (rescue from dofetilide block), less the hit threshold, % at 10 µM; 0.51% of 310,000 active; AID 1511;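 active means activation above the mean of controls blocked by dofetilide plus 5 SD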;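 further: thallium influx through hERG after potassium depolarization seen as dye fluorescence rise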
KCNQ1 act: potentiates or activates the human KCNQ1 potassium channel; CHO-K1 KCNQ1, thallium flux FluxOR fluorescence; active compounds read high; B-score at 10 µM; AID 2648; 0.35% of 310,000 active;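 active means fluorescence ratio B-score, a plate-corrected score, at least three library SD, with initial intensity B-score within 5 SD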
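System: CHO-K1 cells stably expressing KCNQ1 / Medium: assay buffer for compound exposure, DMSO matched across wells / Reagent: thallium- and potassium-containing depolarizing buffer / Compound: one concentration, matched DMSO / Incubation: 20 min compound pretreatment at room temperature / Measured by: kinetic FluxOR fluorescence, 10 s baseline plus 110 s post-stimulus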
Hits are given with their value; n = inactive; x = no result shown.

SMILES	Kir21 inh	KCNQ1 inh	KCNK3 inh	KCNK9 block	hERG rescue	KCNQ1 act
COc1cc(CCNC2=CC(=O)c3ncccc3C2=O)ccc1O	x	x	n	x	x	x
Oc1ccccc1-c1nc2c3ccccc3c3ccccc3c2[nH]1	n	6	n	n	n	n
O=C(N/C(=C/c1ccc2c(c1)OCO2)C(=O)N1CCOCC1)c1cccs1	n	n	n	n	8.2	n
CCN(CC)S(=O)(=O)c1cccc(-c2nnc(SCC(=O)c3cc(C)n(C)c3C)o2)c1	n	n	n	n	n	n
O=C(NNc1c2ccccc2nc2ccccc12)c1ccccc1Cl	n	n	n	n	n	9
Cc1cccc(-n2ncc3c(N4CC(C)CC(C)C4)ncnc32)c1 (centres undefined)	n	n	n	-7.1	n	n
CC(C)OC(=O)c1cccnc1SCc1cc(=O)n2ccccc2n1	n	n	n	n	n	n
CN(Cc1ccccc1N1CCCC1)C(=O)c1cc2ccccc2o1	x	x	-11	x	x	x
O=C(NC1CCOc2ccccc21)C1CCCC1 (centres undefined)	n	n	n	n	n	n
CCOC(=O)c1nnn(-c2nonc2N)c1-c1ccccc1Cl	-4.9	n	n	n	n	n
COc1cc(NC(=O)c2ccccc2OCc2ccccc2)cc(OC)c1OC	n	n	n	n	11.2	n
O=C(N/N=C/c1cc([N+](=O)[O-])ccc1O)c1ccc(COc2ccc3c(c2)CCC3)o1	n	n	n	n	14.2	n
C[C@@H]1CN([C@@H](C)CO)C(=O)c2cc(NC(=O)CCC(F)(F)F)ccc2O[C@H]1CN(C)S(=O)(=O)c1ccc(Cl)cc1	x	x	n	x	x	x
CC1CCCCC12NC(=O)N(CC(=O)NC(=O)NCc1ccco1)C2=O (centres undefined)	n	n	n	n	n	n
Oc1ccccc1/C=N/NC(=S)NC1CC2C=CC1C2 (centres undefined)	n	n	n	n	n	n
CC(CCc1ccccc1)NC(=O)COc1cc(F)ccc1[N+](=O)[O-] (centres undefined)	n	n	n	n	n	24
O=C(/C=C/c1cccc(Cl)c1)N1CCC(Cc2ccccc2)CC1	n	8	n	n	n	n
CNC(=O)NCC12CC3CC(CC(C3)C1)C2	n	n	n	n	5.1	n
COc1ccc2c(c1)c(/C=C/c1cc[n+](C)cc1)cn2C	n	n	n	-8	n	n
O=C(Nc1nccs1)c1c(O)c2cccc3c2n(c1=O)CCC3	n	6	x	n	n	n
OC(COCc1ccc(Cl)cc1)CN1CCCCC1 (centres undefined)	n	n	n	n	n	n
CC(C)CC(COCc1ccc(Cl)cc1)N1CCN(C(=O)c2ccc(Cl)cc2Cl)CCC1=O (centres undefined)	n	n	n	n	n	n
CN(C)CCCNc1cc(C(C)(C)C)nc2c(-c3ccccc3)cnn12	-4.8	n	n	n	n	n
CCOc1ccccc1CN1CCN(CC2=Cc3cc(OC)ccc3OC2)CC1CCO (centres undefined)	n	n	n	n	n	n
O=c1c2cccnc2[nH]c(=S)n1CCC1=CCCCC1	n	n	n	n	31	27
SMILES	Kir21 inh	KCNQ1 inh	KCNK3 inh	KCNK9 block	hERG rescue	KCNQ1 act
COc1cc(C(=O)NCCC(=O)NC2CCCCCCC2)cc(OC)c1OC	n	n	n	n	n	n
Cc1ccc(C2=NOC(=O)/C2=C\C=C\c2ccccc2)cc1	n	n	n	n	n	8
COc1ccc(-c2noc(CCCC(=O)N3CCN(c4cc(C)ccc4C)CC3)n2)cc1	x	x	-8.8	x	x	x
Cc1cc(N2CCN(C)CC2)nc2ccc(NC(=S)NCCN3CCc4ccccc4C3)cc12	-4.7	n	n	n	n	n
COc1ccc(CCNC(=O)C2(c3ccccc3)CC2)cc1	-4.6	n	n	n	n	n
CCOc1cc(/C=N/NC(=O)c2ccc(O)cc2)ccc1Oc1nc(Cl)ncc1F	n	n	n	-7.8	n	n
N#Cc1nc(COc2ccc(Cl)cc2Cl)oc1N1CCN(c2ccccc2)CC1	n	n	n	-6.61	n	n
Cc1ccc(COc2ccsc2-c2n[nH]c(=S)n2C)cc1	n	n	n	n	n	n
O=C(NC1CC1)C1CCN(c2ncnc3c2sc2cccc(F)c23)CC1	n	n	n	n	n	n
CCC(C)(C)n1nnnc1C(c1ccc(C)cc1)N1CCN(Cc2ccc3c(c2)OCO3)CC1 (centres undefined)	n	n	n	n	n	n
CCCn1c2ccccc2c2cnn(CC(=O)NCCCN3CCCCC3)c(=O)c21	n	n	n	n	n	n
Cc1nn(S(=O)(=O)c2ccccc2)c(C)c1Sc1ccc([N+](=O)[O-])cc1	n	n	n	n	n	n
COc1cccc(NC(=S)N(CCN(C)C)Cc2cccs2)c1	n	n	n	n	n	n
CCN(CCCNC(=O)COc1cc(=O)n(C)c2ccccc12)c1cccc(C)c1	-6.8	n	n	n	n	n
O=C(Cc1cccc2ccccc12)N1CCN(c2ncccn2)CC1	n	n	n	n	n	n
O=C1Nc2cc(C(=O)NCCCN3CCCC3)ccc2S/C1=C\c1ccccc1	-4.9	n	n	n	n	n
CC(C)(C)c1ccc(OCCCC(=O)NNC(=O)c2ccccc2O)cc1	n	8	n	n	n	n
Cc1cc(C)n(-c2nc3ccccc3nc2Nc2ccc3[nH]c(=O)[nH]c3c2)n1	n	n	n	n	n	n
O=C(O)CCC(=O)Nc1cccc(-c2csc(-c3ccccc3)n2)c1	n	n	n	n	n	n
Cc1cc(C)c(C#N)c(SCC(=O)N(C)C2CCCCC2)n1	n	n	n	n	n	n
CCOC(=O)C1(Cc2ccc(Cl)cc2)CCN(C(C)Cc2ccc(O)c(OC)c2)CC1 (centres undefined)	n	13	n	n	n	n
COc1ccc(Cl)cc1NC(=O)CSc1nc(N2CCOCC2)nc(N2CCOCC2)n1	n	n	n	n	n	n
CCOC(=O)Cc1csc(SCC(=O)Nc2cc(Cl)ccc2Oc2ccccc2)n1	n	11	n	n	n	n
CCS(=O)c1ccccc1C(=O)OCC(=O)Nc1cccc(S(=O)(=O)N2CCCCC2)c1 (centres undefined)	x	x	n	x	x	x
Cc1ccc(NS(=O)(=O)c2cc(C(=O)O)ccc2Cl)cc1	n	n	n	n	n	n
SMILES	Kir21 inh	KCNQ1 inh	KCNK3 inh	KCNK9 block	hERG rescue	KCNQ1 act
Cc1cccc(-c2nnc(SCc3nc4ccccc4[nH]3)n2Cc2ccco2)c1	n	n	n	n	n	n
COc1ccc(CCNC(=O)c2cccc(C(=O)NCCc3ccc(OC)cc3)n2)cc1	n	n	n	n	n	n
COCCN=C1N[C@@H](c2ccc(Br)cc2)C(C(=O)OC)=C(C)N1Cc1ccccc1	-6.8	n	n	n	n	n
COc1ccc(S(=O)(=O)N2CCCC2C(=O)Nc2nnc(-c3cccnc3)s2)cc1 (centres undefined)	n	n	n	n	7.5	n
Cc1ccsc1CNC(=O)c1c(-c2ccccc2)noc1C	n	n	n	n	n	n
Cc1ccc(OCC(=O)Nc2cc(S(=O)(=O)N3CCCCC3)ccc2C)c([N+](=O)[O-])n1	n	n	n	n	n	n
